# Screening data as filed in PubChem BioAssay.
# IDH1 R132H inh: inhibitors of human IDH1 R132H | inhibition, % at 10 µM | 0.18% of 70,000 active | AID 624101 | IDH1 R132H reductase, diaphorase/resazurin fluorescence, 60 min | O75874; in the data active = inhibition above about 34%; inconclusive = no clear call, values can overlap the other calls; inactive = below about 11%
# GASC1 inh: blocks human GASC-1 (KDM4C) demethylase activity; Q9H3R0; GST-KDM4C 2-372, H3K9me3 peptide, LANCE TR-FRET; inhibition, % at 12.5 µM; 0.15% of 96,000 active;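 active = mean replicate inhibition above about 25%, with at least 55% of replicates also reaching it, limit read from the data, passing the limit was not always enough; inconclusive = only one of those two conditions met; inactive = neither condition met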
# Target sequence (Q9H3R0 2-372 limits assumed): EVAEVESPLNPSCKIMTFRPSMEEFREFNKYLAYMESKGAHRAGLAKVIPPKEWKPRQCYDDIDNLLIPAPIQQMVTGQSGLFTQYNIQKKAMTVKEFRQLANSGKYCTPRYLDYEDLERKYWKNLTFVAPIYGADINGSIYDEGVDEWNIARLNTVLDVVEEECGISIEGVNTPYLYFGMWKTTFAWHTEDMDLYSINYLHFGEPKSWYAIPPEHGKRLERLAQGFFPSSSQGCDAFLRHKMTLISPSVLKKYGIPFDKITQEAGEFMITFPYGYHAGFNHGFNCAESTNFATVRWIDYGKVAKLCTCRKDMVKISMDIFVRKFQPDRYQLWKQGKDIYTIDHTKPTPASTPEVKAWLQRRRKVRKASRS
#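 System – N-terminal GST-fused human GASC-1 (KDM4C) fragment, residues 2-372 · Input – enzyme final amount 10 nM · Technique – LANCE TR-FRET, Eu antibody, ULight-streptavidin, EDTA, ex 340 nm, em 618/671 nm · Medium – HEPES buffer, pH 7.5, plus ascorbate · Incubation – enzyme reaction 30 min, then detection 60 min, both room temperature · Reagent – H3K9me3 peptide with Fe(II)/2OG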
# T cruzi growth-1: blocks T. cruzi growth in NIH3T3 culture. T. cruzi beta-gal in NIH3T3, GalScreen luminescence, 90 h. inhibition, % at 8.34 µM. 5.9% of 77,000 active. AID 624255;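 active = mean inhibition above about 93%, with at least 55% of replicates each passing it, limit read from the data, passing the limit was not always enough; inconclusive = only one of those two conditions holds; inactive = neither condition holds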
# T cruzi growth-2: inhibitors of T. cruzi proliferation. shares compounds with T cruzi growth-1. T. cruzi beta-gal in NIH3T3, GalScreen luminescence, 90 h. inhibition, % at 8.35 µM. 72% of 5,600 active. AID 651739;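 active = mean replicate inhibition above about 95% and at least 55% of replicates individually reaching it, limit read from the data; inconclusive = only one of the two criteria is met; inactive = neither criterion is met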
# T cruzi growth-3: inhibitors of T. cruzi proliferation | shares compounds with T cruzi growth-1 | T. cruzi beta-gal in NIH3T3, GalScreen luminescence, 90 h | inhibition, % at 2.09 µM | 21% of 5,600 active | AID 651740;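 active = mean inhibition above about 95%, with at least 55% of replicates also reaching it, limit read from the data; inconclusive = meets just one of the two conditions; inactive = meets neither condition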
# 3T3 cytotox: NIH/3T3 (mouse) viability loss; shares compounds with T cruzi growth-1; NIH/3T3 viability, CellTiter-Glo ATP luminescence, 90 h; cytotoxicity (signal decrease), % at 8.35 µM; 14% of 5,600 active; AID 651742;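 active = mean signal decrease across replicates above about 35% based on untreated-well scatter, with enough replicates individually passing, limit read from the data; inconclusive = no rule stated though some were filed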
# 3T3 cytotox 2: kills mouse NIH/3T3 fibroblasts; shares compounds with T cruzi growth-1; NIH/3T3 viability, CellTiter-Glo ATP luminescence, 90 h; inhibition, % at 24.9 µM; 56% of 5,600 active; AID 651744;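 active = mean loss of cell viability signal at or above a set limit, and enough replicates individually reaching it; inconclusive = meets only the mean limit or only the replicate share; inactive = meets neither condition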
# Hits are given with their value; 0 = inactive; ? = inconclusive; - = not tested or not shown. This is one part of a sample in which hits are shown more often than they occur.
SMILES,IDH1 R132H inh,GASC1 inh,T cruzi growth-1,T cruzi growth-2,T cruzi growth-3,3T3 cytotox,3T3 cytotox 2
CCCNC(=O)[C@H]1[C@H](CO)[C@H]2Cn3c(cccc3=O)[C@@H]1N2C(=O)Nc1cc(F)ccc1F,-,0,101,?,0,0,0
CCN(CC(=O)Nc1ccccc1SC)S(=O)(=O)c1ccc2ccccc2c1,0,-,-,-,-,-,-
CN(C)C(=O)c1ccc(-c2ccc([C@H]3[C@H](CO)N4CCCCN(C(=O)C5CCC5)C[C@@H]34)cc2)cc1,-,-,100,95,0,0,42
COC(=O)c1ccccc1NC(=O)COc1ccc(Br)cc1C(C)(C)C,0,-,-,-,-,-,-
C[C@@H]1CN([C@@H](C)CO)C(=O)c2cc(NS(=O)(=O)c3ccc(Cl)cc3)ccc2O[C@H]1CN(C)Cc1ccc(-c2ccccc2)cc1,-,0,109,106,0,0,104
C[C@H]1CCCCO[C@H](CN(C)Cc2ccc(Cl)c(Cl)c2)[C@@H](C)CN([C@@H](C)CO)C(=O)c2cc(NC(=O)Nc3cccc4ccccc34)ccc2O1,0,0,?,112,111,0,0
O=C(c1cccc(F)c1)N1CCCCN2[C@H](CO)[C@@H](c3ccc(/C=C/c4ccccc4)cc3)[C@@H]2C1,-,0,108.8,100.2,0,0,0
C[C@H](CO)N1C[C@H](C)[C@@H](CN(C)Cc2ccc(C(=O)O)cc2)OCCCC[C@H](C)Oc2ccc(NC(=O)Nc3cccc4ccccc34)cc2C1=O,0,0,0,-,-,-,-
COc1ccc(CN(C)C[C@H]2Oc3c(NC(=O)c4ccncc4)cccc3C(=O)N([C@@H](C)CO)C[C@@H]2C)cc1,0,0,100,0,0,0,37
COc1cccc(S(=O)(=O)N2CCCCN3[C@@H](CO)[C@H](c4ccc(-c5cccnc5)cc4)[C@@H]3C2)c1,-,0,107,100,0,?,38
C[C@@H]1CCCCO[C@H](CN(C)C(=O)Nc2ccc(F)cc2)[C@H](C)CN([C@@H](C)CO)C(=O)c2cc(NC(=O)Nc3cccc4ccccc34)ccc2O1,-,0,102.4,110.2,0,0,0
Cc1cccc(-c2ccc([C@H]3[C@H](CO)N4CCCCN(S(=O)(=O)c5cccs5)C[C@@H]34)cc2)c1,-,0,115,108,0,0,105
CCCNC(=O)N(C)C[C@H]1Oc2cc(-c3ccncc3)ccc2S(=O)(=O)N([C@@H](C)CO)C[C@@H]1C,0,0,96.7,?,0,0,?
C[C@@H]1CCCCO[C@H](CN(C)C(=O)NC2CCCCC2)[C@@H](C)CN([C@@H](C)CO)C(=O)c2cc(NS(=O)(=O)c3ccccc3)ccc2O1,0,0,0,-,-,-,-
CO[C@@H](CN(C)C(=O)Nc1ccc(F)cc1)[C@@H](C)CN(Cc1ccccc1Cl)[C@H](C)CO,0,0,0,-,-,-,-
Cc1c(NC(=O)CCCC(=O)O)cccc1C(=O)O,0,-,-,-,-,-,-
CN1C(=O)c2cc(NC(=O)c3ccc(F)c(F)c3)ccc2OC[C@@H]2O[C@H](CC(=O)N[C@@H]3CCN(Cc4ccccc4)C3)CC[C@@H]21,-,0,108,?,0,0,54
Cc1noc(C)c1NC(=O)Nc1ccc2c(c1)C(=O)N([C@H](C)CO)C[C@H](C)[C@H](CN(C)S(=O)(=O)c1ccc(Cl)cc1)OCCCC[C@H](C)O2,-,0,?,0,0,0,0
CS(=O)(=O)N(CC(=O)Nc1ccc(F)c(F)c1)c1ccccc1Cl,0,-,-,-,-,-,-
CN1CCN(C(=O)c2cc3c(c(-c4cccc(-c5ccc(C#N)cc5)c4)n2)[C@@H](CCO)N([S@](=O)C(C)(C)C)C3)CC1,0,0,0,-,-,-,-
COc1ccc(N(CC(=O)Nc2ccc(C)cc2C)S(C)(=O)=O)cc1,0,-,-,-,-,-,-
O=S(=O)(Nc1ccc(O)c(Sc2nc3ccccc3s2)c1)c1cccc2cccnc12,0,-,-,-,-,-,-
C[C@@H]1CN([C@H](C)CO)C(=O)c2cc(NS(=O)(=O)c3ccc(Cl)cc3)ccc2O[C@@H](C)CCCCO[C@@H]1CN(C)S(=O)(=O)c1cccs1,-,0,101,116,0,0,0
CCNC(=O)C[C@@H]1CC[C@@H]2[C@H](COc3ccc(NC(=O)Cc4ccccc4)cc3C(=O)N2C)O1,-,0,0,-,-,-,-
COc1ccc(-c2nc(SCC(=O)Nc3ccc(Br)c(C)c3C)n[nH]2)cc1,0,-,-,-,-,-,-
SMILES,IDH1 R132H inh,GASC1 inh,T cruzi growth-1,T cruzi growth-2,T cruzi growth-3,3T3 cytotox,3T3 cytotox 2
CO[C@H](CN(C)S(=O)(=O)c1ccc(F)cc1)[C@H](C)CN([C@@H](C)CO)S(=O)(=O)c1cccc(Cl)c1,0,0,0,-,-,-,-
O=C(C[C@@H]1CC[C@H]2[C@@H](COC[C@H](O)CN2C(=O)Nc2ccc(Cl)c(Cl)c2)O1)NCc1ccncc1,-,0,128,98,0,0,39
CCOc1ccc(-n2c(SCC(=O)c3ccc(Br)cc3)nnc2-c2cccnc2)cc1,0,-,-,-,-,-,-
CC(=O)Nc1ccccc1NC(=O)COc1ccc(Cl)c(C)c1,0,-,-,-,-,-,-
C[C@H](CO)N1C[C@H](C)[C@@H](CN(C)Cc2ccncc2)Oc2cc(-c3ccccc3)ccc2S1(=O)=O,0,-,0,-,-,-,-
C[C@H](CO)N1C[C@H](C)[C@H](CN(C)Cc2ccc3cccnc3c2)OCc2cnnn2CCCC1=O,0,0,110.6,0,0,0,0
C[C@H]1CN([C@@H](C)CO)S(=O)(=O)c2ccc(C#Cc3ccncc3)cc2O[C@H]1CN(C)S(=O)(=O)c1ccc(F)cc1,0,0,118,102,0,?,0
C[C@H]1CCCCO[C@@H](CN(C)Cc2ccc(C(F)(F)F)cc2)[C@@H](C)CN([C@@H](C)CO)C(=O)c2cc(NS(=O)(=O)c3ccc(Cl)cc3)ccc2O1,0,0,0,-,-,-,-
O=C(CSc1nnc(-c2ccncc2)o1)Nc1cccc(C(F)(F)F)c1,0,-,-,-,-,-,-
CC(C)(C)[S@@](=O)N1Cc2cc(C(=O)NCCc3ccncc3)nc(-c3cccc(-c4cccc(C#N)c4)c3)c2[C@H]1CCO,0,0,0,-,-,-,-
COC(=O)c1ccc(C)c(NC(=O)CN(c2ccc(F)cc2)S(C)(=O)=O)c1,0,-,-,-,-,-,-
OC[C@@H]1[C@H](c2ccc(-c3cccnc3)cc2)[C@H]2CN(CC3CCOCC3)CCCCN12,-,-,97,?,0,0,0
